M1 antagonist – antagonists of rat M1 muscarinic receptor. P08482. CHO-M1 cells, Fluo-4 calcium, ACh EC80 antagonist mode; stronger effect = lower value. B-score at 10 µM. hit rate 3.4% among 64,000. AID 628;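 active = calcium fluorescence response, raw or row-and-column corrected B-score, differing from the plate sample mean either way at a set confidence level, mostly lower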
D1 mod – D1 dopamine receptor (human) allosteric modulation; B-score at 10 µM; HEK293 D1, CRE-luciferase, dopamine EC30 potentiation; actives deviate in either direction; hit rate 5.9% among 58,000;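 active = luminescence count or its row- and column-corrected plate score outside the 99.7% band of the plate's sample wells, on either side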
Target sequence (P21728 whole entry, looked up): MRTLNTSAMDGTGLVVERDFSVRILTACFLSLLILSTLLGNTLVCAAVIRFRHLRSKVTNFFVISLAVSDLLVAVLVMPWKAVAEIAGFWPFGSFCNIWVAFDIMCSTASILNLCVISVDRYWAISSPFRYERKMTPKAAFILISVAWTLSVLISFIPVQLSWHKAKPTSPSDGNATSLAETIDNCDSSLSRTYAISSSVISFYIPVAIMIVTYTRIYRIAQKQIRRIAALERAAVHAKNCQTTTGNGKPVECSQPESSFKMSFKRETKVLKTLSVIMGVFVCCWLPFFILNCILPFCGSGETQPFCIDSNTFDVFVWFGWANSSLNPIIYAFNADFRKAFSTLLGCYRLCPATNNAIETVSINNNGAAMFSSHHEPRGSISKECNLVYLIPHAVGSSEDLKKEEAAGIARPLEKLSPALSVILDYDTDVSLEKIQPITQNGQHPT
S1P3 ag – S1P3 (human) receptor agonism; Q99500; S1P3 NFAT-BLA reporter cells, FRET ratio; relative to 1 µM S1P, basal subtracted; activation, % at 4.5 µM; hit rate 0.1% among 60,000; AID 373;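 active = activation above the screen-wide mean plus 3 SD, cut at about 4.5% in these data, passing the limit was not always enough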
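Measure – % activation relative to 1 µM S1P (100%), per plate · System – stable CHO line with human S1P3, Gα16, NFAT-BLA reporter · Timing – cells plated overnight, compound 4 h 37 °C, substrate 2 h RT · Technique – fluorescent BLA substrate, ex 405 nm, em 460/535 nm ratio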
M1 ag – M1 muscarinic receptor agonism. B-score at 10 µM. AID 626. hit rate 3% among 64,000. CHO-M1 cells, Fluo-4 calcium fluorescence, agonist mode; stronger effect = higher value;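 active = fluorescence rise, raw or as B-score row- and column-corrected plate score, outside the 99.7% band of its plate's samples, either direction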
S1P1 ag-PAM – agonists and agonism potentiators of human S1P1 receptor. P21453. S1P1 CRE-bla cells, forskolin, beta-lactamase FRET, potentiator mode; S1P1 agonist co-added at EC20, 2 nM; 100% = saturating reference agonist, 0% = basal. activation, % at 9.5 µM. hit rate 0.57% among 56,000;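 active = activation above a cutoff set at the mean activation of all tested compounds plus 3 SD, cut at about 54% in these data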;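 note: forskolin at 4 µM as EC80 and the EC20 agonist is SEW2871; 100% = SEW2871 at its EC100 plus forskolin at EC80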
M1 ag confirm – rat M1 muscarinic agonism, confirmation | shares compounds with M1 ag | CHO-M1 cells, Fluo-4 calcium fluorescence, agonist mode; actives lie on both sides | fluorescence change (max-min) at 10 µM | hit rate 19% among 1,700 | AID 1488;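 active = fluorescence change differs from the solvent-only DMSO control mean at a set confidence level in both duplicate runs; inconclusive = differs from solvent-only control mean in just one of two runs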;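 note: an EC20 dose of acetylcholine follows compound addition during the same imaging run; raw fluorescence intensity difference in instrument units with no normalization to controls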
M4 agonist ctr – rat M4 muscarinic agonism, M1 counter-screen | shares compounds with M1 ag | hit rate 9% among 1,700 | CHO M4/Gqi5 cells, Fluo-4 calcium fluorescence, agonist mode; actives lie on both sides | AID 1741 | fluorescence change (max-min) at 10 µM;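 active = fluorescence change differing from the plate's solvent-only control wells at 99.7% confidence in both duplicates, whether higher or lower; inconclusive = differs from solvent controls in only one of two duplicates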
An asterisk follows results filed as active; ? = inconclusive; / = no result shown. An excerpt weighted towards active compounds, which were near 11% of everything screened.

SMILES | M1 antagonist | D1 mod | S1P3 ag | M1 ag | S1P1 ag-PAM | M1 ag confirm | M4 agonist ctr
COc1cccc(C(=O)Nc2ccc(-c3nnc(-c4ccco4)o3)cc2)c1 | -0.0409 | / | -2.6 | 5.63* | 19.6 | -17.8 | ?
CCOc1ccc(CC(=O)NCc2cn3c(C)csc3n2)cc1 | 0.34 | 1.19 | -0.8 | 3.41* | 2.1 | ? | ?
CN(c1ccc(C(=O)NCc2ccco2)cc1)S(C)(=O)=O | 0.184 | / | / | -0.115 | / | / | /
CC(C)c1cc(CN2CCN(CCC#N)CC2)cc(C(C)C)c1O | -0.115 | 0.437 | -0.6 | 26.9* | -4.9 | 13.9 | -32.5
Oc1c(C(c2ccccc2)N2CCc3ccccc3C2)sc2ncnn12 (stereo not given) | -0.315 | 0.0819 | -0.5 | -0.941 | -10.4 | / | /
CCSc1nnc(NC(=O)c2cccc(OCc3c(C)noc3C)c2)s1 | -1.1 | -0.766 | / | 0.218 | / | / | /
O=C(c1ccco1)N1CCN(c2ncnc3c2oc2ccccc23)CC1 | -1.34 | / | 0.0 | 14.1* | 13.9 | -13.3 | -25.6
Cn1c(=O)c2c(SCC(=O)N3CCCc4ccccc43)nc(C3CC3)nc2n(C)c1=O | -2.61* | -0.775 | -1.6 | 3.83* | 12.1 | -27.8* | ?
COc1ccc(N2CCN(c3nc4ccccc4n3CC(=O)c3ccccc3)CC2)cc1 | -0.0144 | / | / | -0.274 | / | / | /
Cc1nn(Cc2ccc(F)cc2)c(C)c1NC(=O)c1noc2c1CCCCC2 | 0.0906 | 0.184 | -0.4 | 5.89* | 14.2 | -6.75 | -39.6
CCn1c(COc2ccccc2OC)nnc1SCC#N | 0.534 | -0.11 | -0.7 | 0.372 | 3.6 | / | /
CCOc1ccc(NC(=O)c2nnn(CC(=O)Nc3ccccc3OCC)c2N)cc1 | 0.0936 | 0.807 | 0.1 | -0.137 | -7.7 | / | /
NC(=O)C1CCCN(C(=O)NC2CCCCC2)C1 (stereo not given) | 0.323 | -0.000822 | / | 1.18 | / | / | /
CCCCCCc1c(O)c2ccccc2[nH]c1=O | -0.655 | 0.111 | -1.1 | 12.7* | 1.1 | -10.2 | -40.5
CCCCN(CCCC)c1nc2ccccc2nc1C(C#N)C(=O)NCCCOC (stereo not given) | -15.6* | 1.25 | 0.1 | 434* | 3.1 | 2697* | 2698*
CC(=O)N1CCc2c(sc(NC(=O)C3CC3)c2-c2nc3ccccc3s2)C1 | -1.4 | -0.881 | 1.2 | 6.08* | -38.1 | 11.2 | ?
O=C(CCn1nnc2ccccc2c1=O)NCC1CCC(C(=O)O)CC1 (stereo not given) | -0.107 | 0.376 | -0.7 | 0.272 | -28.3 | / | /
COc1cc(OC)cc(-c2nnc(SCc3c(F)cccc3Cl)o2)c1 | 0.336 | 0.697 | -1.0 | -2.79* | 23.2 | ? | -41.7
N#CC1=C(N)NC(SCC(=O)Nc2ccccc2)=C(C#N)C12CCCC2 | -0.311 | -0.556 | / | 2.87* | / | 7.49 | -5.32
Nc1cc(-c2ccco2)no1 | -0.0301 | 0.0524 | 0.0 | -0.512 | 2.9 | / | /
O=S(=O)(NCCCCCNS(=O)(=O)c1ccccc1)c1ccccc1 | -1.35 | 1.22 | -1.1 | -1.67* | 3.2 | 15.7 | -6.84
O=C(c1cc(C2CC2)on1)N1CCN(c2ccc(F)cc2)CC1 | 0.776 | -0.537 | 0.1 | 0.0121 | -8.6 | / | /
Fc1ccccc1COc1cccc(/C=N/n2cnnc2)c1 | 0.135 | 1.35 | -0.4 | 0.672 | 14.8 | / | /
CC1=C(C#N)C(=O)N(C)C(C)(C)C1 | -0.0181 | 0.945 | 0.9 | 19.3* | -16.2 | -10.4 | -33.3
Cc1ccc2c(c1)N(Cc1ccncc1)C(=O)C(C)O2 (stereo not given) | 0.582 | -0.0981 | 0.1 | -0.103 | -14.2 | / | /
SMILES | M1 antagonist | D1 mod | S1P3 ag | M1 ag | S1P1 ag-PAM | M1 ag confirm | M4 agonist ctr
COc1ccc(-c2cc3ccccc3n2CC(O)CN2CCN(CCO)CC2)cc1 (stereo not given) | 0.384 | -0.842 | -0.3 | -0.731 | -19.3 | / | /
CCOC(=O)C1CCN(C(c2cccnc2)c2c(NC(=O)c3ccco3)sc(C)c2C)CC1 (stereo not given) | 0.328 | 0.346 | 2.1 | 1.44 | -17.9 | / | /
CC(C)(C)OC(=O)N1CC=C2C(C#N)=C(N)C(C#N)(C#N)C(c3cccs3)C2C1 (stereo not given) | -0.778 | 0.0385 | / | 4.68* | / | -8.28 | ?
CC(=O)c1c(C)[nH]c(C(=O)OCc2nnc(-c3ccccc3)o2)c1C | -0.198 | -0.975 | -1.2 | 2.77* | 0.9 | ? | -69.8*
CC1(C)CC(=O)C(CC2=C(O)CC(C)(C)CC2=O)=C(O)C1 | -1.02 | 0.581 | -1.3 | 0.789 | 3.5 | / | /
Cc1ccc(NC(=O)CN(c2cc(C)cc(C)c2)S(=O)(=O)c2c(C)noc2C)nc1 | -0.0454 | / | -1.7 | -0.842 | 4.5 | / | /
COc1cc(NS(=O)(=O)c2ccc(C)cc2C)cc(OC)c1OC | -1.29 | -2.56 | 0.3 | 4.14* | 17.9 | ? | -54.2
COc1ccc(S(=O)(=O)Nc2ccc3c(c2)OCCO3)cc1Cl | -0.503 | -2.01 | -1.0 | 0.377 | 18.0 | / | /
Cn1c(=O)c2c(-c3ccccc3)n(-c3ccccc3O)cc2n(C)c1=O | 0.183 | 2.37 | 0.5 | -1.28 | -7.0 | / | /
COC(=O)c1ccc(NC(=O)C2C3C=CC(O3)C2C(=O)O)cc1 (stereo not given) | 0.11 | -0.386 | -1.0 | -0.5 | 8.1 | / | /
CCN(CC)c1nc2ccccc2nc1C(C#N)C(=O)NCCCOC (stereo not given) | -0.598 | 2.34 | 1.1 | 5.01* | -81.3 | -3.99 | -29.5
Cc1cc(C)n(-c2nc3ccccc3c(=O)n2OCCOc2ccccc2)n1 | 0.0281 | -0.142 | -0.3 | -0.251 | 54.9 | / | /
CS(=O)(=O)N(CC(=O)N1CCCCC1)c1sc2c(c1C#N)CCCC2 | 0.557 | 1.04 | -0.7 | -0.244 | -15.4 | / | /
COCc1cc(=O)[nH]c(/N=C(\N)Nc2ccc(C)cc2)n1 | 0.443 | -0.931 | -1.4 | -1.02 | -23.9 | / | /
Cc1ccc(-c2nc3cc(N)ccc3o2)cc1 | 0.677 | -3.72* | -1.4 | 2.41* | -18.0 | -10.5 | -14.5
N=c1c(S(=O)(=O)c2ccccc2)cc2c(=O)n3ccccc3nc2n1Cc1ccco1 | 0.136 | 2.89 | -0.1 | 8.96* | -7.8 | 14.6 | -22.4
Cc1nnc(NC(=O)C2C3C=CC(O3)C2C(=O)O)s1 (stereo not given) | 0.586 | 0.235 | / | 3.36* | / | ? | -40.8
O=C1c2ccccc2C(=O)N1CCN1CCc2ccccc21 | -0.133 | -0.0468 | 0.5 | 0.00247 | 21.5 | / | /
COc1ccccc1NC(=O)C1=C(C)Nc2nc(-c3cccs3)nn2C1c1cccnc1 (stereo not given) | 0.366 | -0.741 | 0.4 | 0.4 | -11.6 | / | /
COc1ccccc1N1CCN(c2ncnc3c2oc2ccccc23)CC1 | -1.1 | -0.163 | -0.9 | 3.87* | 22.3 | -29.4* | -62.2
CCN1CCc2c(sc(N)c2C#N)C1 | -1.47 | -0.358 | -0.7 | 11.5* | / | 14.8 | 3.3

High-throughput results (PubChem BioAssay)
